ChEMBL document CHEMBL3745659, “Synthesis and Characterization of 4,11-Diaminoanthra[2,3-b]furan-5,10-diones: Tumor Cell Apoptosis through tNOX-Modulated NAD(+)/NADH Ratio and SIRT1” (J Med Chem, 2015)
Activity calls are given as the source filed them. The rule behind the calls is not given here.

What was measured:
[1] = test system: CCRF-CEM; assay: Antiproliferative activity against human CEM cells after 72 hrs by MTT assay; assay type: functional, cell-based
[2] = test system: HeLa; assay: Antiproliferative activity against human HeLa cells after 72 hrs by MTT assay; assay type: functional, cell-based
[3] = Antiproliferative activity against human HCT116 cells after 72 hrs by MTT assay; assay type: functional, cell-based; conditions: HCT-116, 72 h
[4] = test system: K562; assay: Antiproliferative activity against human K562 cells after 72 hrs by MTT assay; assay type: functional, cell-based; conditions: K562, 72 h
[5] = Antiproliferative activity against human K562/4 cells after 72 hrs by MTT assay; assay type: functional, cell-based; conditions: K562/4, 72 h
[6] = target: T1, DNA topoisomerase 1 (Homo sapiens) (UniProt P11387); assay: Inhibition of Top1 (unknown origin)-mediated relaxation of pBR322 DNA at 2.5 uM incubated for 30 mins by ethidium bromide staining-based gel electrophoresis assay
T1 sequence (whole entry): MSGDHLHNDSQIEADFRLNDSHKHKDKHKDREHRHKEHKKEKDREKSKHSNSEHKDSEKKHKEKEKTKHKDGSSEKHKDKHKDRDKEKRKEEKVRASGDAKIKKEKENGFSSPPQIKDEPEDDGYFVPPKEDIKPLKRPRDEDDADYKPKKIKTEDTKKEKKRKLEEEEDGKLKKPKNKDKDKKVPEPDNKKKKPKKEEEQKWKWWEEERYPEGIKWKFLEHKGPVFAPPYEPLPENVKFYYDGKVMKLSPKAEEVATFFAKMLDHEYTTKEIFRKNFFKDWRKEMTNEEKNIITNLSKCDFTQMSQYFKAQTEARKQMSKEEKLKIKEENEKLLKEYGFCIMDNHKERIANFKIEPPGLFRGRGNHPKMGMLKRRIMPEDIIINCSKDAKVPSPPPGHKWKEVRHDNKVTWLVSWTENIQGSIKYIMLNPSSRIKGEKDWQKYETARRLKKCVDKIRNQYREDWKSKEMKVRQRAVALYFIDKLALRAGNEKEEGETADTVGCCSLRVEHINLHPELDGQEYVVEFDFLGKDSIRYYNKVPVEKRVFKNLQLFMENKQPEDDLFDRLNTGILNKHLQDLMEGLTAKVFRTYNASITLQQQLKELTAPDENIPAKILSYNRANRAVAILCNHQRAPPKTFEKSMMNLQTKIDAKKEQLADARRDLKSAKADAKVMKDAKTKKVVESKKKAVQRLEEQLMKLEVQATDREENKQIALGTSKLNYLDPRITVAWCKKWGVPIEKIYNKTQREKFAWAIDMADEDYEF
Method in brief: (§1)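 Supercoiled pBR322 plasmid treated with Top1 without drug or with compound at 0.5, 2.5 or 10 µM; camptothecin as reference; relaxation assessed by gel electrophoresis.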

[7] = target: T1, DNA topoisomerase 1 (Homo sapiens); assay: Inhibition of Top1 (unknown origin)-mediated relaxation of pBR322 DNA at 0.5 uM incubated for 30 mins by ethidium bromide staining-based gel electrophoresis assay; method in brief: as §1
[8] = test system: AGS; assay: Induction of apoptosis in human AGS cells after 24 hrs by annexin V-FITC staining-based flow cytometric analysis; assay type: functional, cell-based
Method in brief: (§2)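 AGS cells exposed to compound for 24 h; Annexin V-FITC staining and flow cytometry used to give percentage of apoptotic cells; mean ± S.E. from at least three independent experiments.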

[9] = test system: AGS; assay: Induction of apoptosis in human AGS cells assessed as necrotic cells at 5 uM after 24 hrs by annexin V-FITC staining-based flow cytometric analysis (Rvb=1.1%); assay type: functional
[10] = test system: AGS; assay: Induction of apoptosis in human AGS cells assessed as necrotic cells at 10 uM after 24 hrs by annexin V-FITC staining-based flow cytometric analysis (Rvb=1.1%); assay type: functional
[11] = test system: AGS; assay: Induction of apoptosis in human AGS cells assessed as late apoptotic cells at 5 uM after 24 hrs by annexin V-FITC staining-based flow cytometric analysis (Rvb=5.5%); assay type: functional; method in brief: as §2
[12] = test system: AGS; assay: Induction of apoptosis in human AGS cells assessed as late apoptotic cells at 10 uM after 24 hrs by annexin V-FITC staining-based flow cytometric analysis (Rvb=5.5%); assay type: functional; method in brief: as §2
[13] = test system: AGS; assay: Induction of apoptosis in human AGS cells assessed as early apoptotic cells at 5 uM after 24 hrs by annexin V-FITC staining-based flow cytometric analysis (Rvb=9.8%); assay type: functional; method in brief: as §2
[14] = test system: AGS; assay: Induction of apoptosis in human AGS cells assessed as early apoptotic cells at 10 uM after 24 hrs by annexin V-FITC staining-based flow cytometric analysis (Rvb=9.8%); assay type: functional; method in brief: as §2
[15] = test system: AGS; assay: Induction of apoptosis in human AGS cells assessed as viable cells at 5 uM after 24 hrs by annexin V-FITC staining-based flow cytometric analysis (Rvb=83.7%); assay type: functional; conditions: read-out: Activity; method in brief: as §2
[16] = test system: AGS; assay: Induction of apoptosis in human AGS cells assessed as viable cells at 10 uM after 24 hrs by annexin V-FITC staining-based flow cytometric analysis (Rvb=83.7%); assay type: functional; conditions: read-out: Activity; method in brief: as §2
[17] = test system: AGS; assay: Upregulation of phosphorylated p53 level in human AGS cells at 1 and 5 uM after 24 hrs by Western blot analysis; assay type: functional, cell-based
[18] = test system: AGS; assay: Upregulation of total p53 level in human AGS cells at 1 and 5 uM after 24 hrs by Western blot analysis; assay type: cell-based
[19] = test system: AGS; assay: Upregulation of caspase3-directed PARP cleavage in human AGS cells at 5 uM after 24 hrs by Western blot analysis; assay type: functional, cell-based
[20] = test system: AGS; assay: Downregulation of Bid protein level in human AGS cells after 24 hrs by Western blot analysis; assay type: functional, cell-based
[21] = test system: AGS; assay: Increase in intracellular NAD+/NADH ratio in human AGS cells at 5 uM incubated for 5 mins; assay type: functional, cell-based
[22] = test system: K562; assay: Resistance index, ratio of IC50 for human K562/4 cells to IC50 for human K562 cells; assay type: functional
[23] = target: T2, NAD-dependent protein deacetylase sirtuin-1 (Homo sapiens) (UniProt Q96EB6); assay: Inhibition of human recombinant SIRT1 deacetylase activity using Arg-His-Lys-Lys(epsilon-acetyl)-AMC as substrate at 5 uM incubated for 45 mins by fluorescence analysis
T2 sequence (whole entry): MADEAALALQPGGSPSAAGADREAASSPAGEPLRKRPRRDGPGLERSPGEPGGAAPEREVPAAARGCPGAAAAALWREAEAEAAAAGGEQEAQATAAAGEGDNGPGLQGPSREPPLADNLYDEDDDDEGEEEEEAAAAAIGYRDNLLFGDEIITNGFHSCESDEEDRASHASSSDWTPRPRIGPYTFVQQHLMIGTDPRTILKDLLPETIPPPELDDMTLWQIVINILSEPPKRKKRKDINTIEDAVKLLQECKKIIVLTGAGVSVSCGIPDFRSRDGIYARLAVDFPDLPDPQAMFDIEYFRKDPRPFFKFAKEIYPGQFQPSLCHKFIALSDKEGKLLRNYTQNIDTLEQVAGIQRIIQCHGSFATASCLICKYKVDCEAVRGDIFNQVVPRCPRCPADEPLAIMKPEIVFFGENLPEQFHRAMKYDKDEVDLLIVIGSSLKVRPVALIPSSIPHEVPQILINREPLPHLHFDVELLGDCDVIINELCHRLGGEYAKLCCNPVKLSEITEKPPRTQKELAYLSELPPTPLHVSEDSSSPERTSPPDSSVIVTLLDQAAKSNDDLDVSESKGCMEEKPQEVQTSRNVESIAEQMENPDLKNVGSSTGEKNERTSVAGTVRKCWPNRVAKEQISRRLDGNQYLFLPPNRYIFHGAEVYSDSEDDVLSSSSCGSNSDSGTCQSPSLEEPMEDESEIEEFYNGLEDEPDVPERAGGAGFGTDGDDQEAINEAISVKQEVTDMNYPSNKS

[24] = test system: AGS; assay: Upregulation of acetylated p53 level in human AGS cells at 1 and 5 uM after 24 hrs by Western blot analysis; assay type: functional, cell-based
[25] = test system: AGS; assay: Downregulation of SIRT1 protein level in human AGS cells at 1 and 5 uM after 24 after 24 hrs by Western blot analysis; assay type: functional, cell-based
[26] = test system: AGS; assay: Downregulation of tNOX protein level in human AGS cells at 1 and 5 uM after 24 hrs by Western blot analysis; assay type: functional, cell-based
[27] = test system: L1210; assay: Antiproliferative activity against mouse L1210 cells after 72 hrs by MTT assay; conditions: L1210, 72 h
[28] = target: DNA topoisomerase 2-alpha (Homo sapiens) (UniProt P11388); assay: Inhibition of Top2 (unknown origin)-mediated relaxation of pBR322 DNA at 0.1 to 2.5 uM incubated for 30 mins by ethidium bromide staining-based gel electrophoresis assay
Sequence of DNA topoisomerase 2-alpha (Homo sapiens) (P11388 whole entry): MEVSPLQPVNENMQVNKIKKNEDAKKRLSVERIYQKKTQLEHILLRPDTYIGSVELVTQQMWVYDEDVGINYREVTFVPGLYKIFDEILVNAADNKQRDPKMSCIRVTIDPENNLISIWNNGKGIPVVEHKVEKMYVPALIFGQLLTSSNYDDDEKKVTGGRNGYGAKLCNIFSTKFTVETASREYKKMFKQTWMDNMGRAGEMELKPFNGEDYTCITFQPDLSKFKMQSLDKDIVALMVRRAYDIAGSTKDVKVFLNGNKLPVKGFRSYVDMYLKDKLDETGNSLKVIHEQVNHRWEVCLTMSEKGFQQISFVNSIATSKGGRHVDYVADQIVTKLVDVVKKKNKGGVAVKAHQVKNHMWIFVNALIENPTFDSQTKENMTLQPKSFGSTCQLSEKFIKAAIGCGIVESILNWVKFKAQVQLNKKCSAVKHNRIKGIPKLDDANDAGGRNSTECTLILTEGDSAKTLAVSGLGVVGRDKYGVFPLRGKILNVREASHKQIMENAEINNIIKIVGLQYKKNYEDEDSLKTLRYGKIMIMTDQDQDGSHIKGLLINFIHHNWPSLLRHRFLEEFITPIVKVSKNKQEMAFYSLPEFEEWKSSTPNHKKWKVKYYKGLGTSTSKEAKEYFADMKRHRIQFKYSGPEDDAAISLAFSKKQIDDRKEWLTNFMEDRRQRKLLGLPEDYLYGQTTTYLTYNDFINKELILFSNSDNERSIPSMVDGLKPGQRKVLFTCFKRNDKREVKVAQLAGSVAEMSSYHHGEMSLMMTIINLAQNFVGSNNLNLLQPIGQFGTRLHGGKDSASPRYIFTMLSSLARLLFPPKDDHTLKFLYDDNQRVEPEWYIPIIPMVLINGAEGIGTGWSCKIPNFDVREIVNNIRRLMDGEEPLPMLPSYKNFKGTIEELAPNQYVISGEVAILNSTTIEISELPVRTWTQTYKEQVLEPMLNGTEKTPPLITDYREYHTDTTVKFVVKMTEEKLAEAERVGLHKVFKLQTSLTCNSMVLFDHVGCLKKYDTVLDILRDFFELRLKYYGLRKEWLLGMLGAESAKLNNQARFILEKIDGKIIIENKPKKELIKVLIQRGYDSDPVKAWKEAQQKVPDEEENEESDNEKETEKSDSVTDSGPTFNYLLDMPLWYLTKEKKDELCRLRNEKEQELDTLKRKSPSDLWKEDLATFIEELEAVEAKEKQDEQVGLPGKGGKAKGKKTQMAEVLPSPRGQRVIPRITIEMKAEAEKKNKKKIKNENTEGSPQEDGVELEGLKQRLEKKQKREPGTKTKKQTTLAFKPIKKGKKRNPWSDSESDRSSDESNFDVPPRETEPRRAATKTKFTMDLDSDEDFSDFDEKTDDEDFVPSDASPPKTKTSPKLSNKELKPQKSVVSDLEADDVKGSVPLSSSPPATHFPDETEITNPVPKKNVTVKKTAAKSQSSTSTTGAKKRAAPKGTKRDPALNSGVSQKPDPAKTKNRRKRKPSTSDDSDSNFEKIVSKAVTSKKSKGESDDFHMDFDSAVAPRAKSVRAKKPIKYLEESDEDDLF

IC50 [1]: 9.02 µM
IC50 [2]: 3.27 µM
IC50 [4]: 1.65 µM
inhibition [6]: Active
inhibition [7]: Active
Activity [18]: Not Active
inhibition [23]: inactive
IC50 [27]: 5.54 µM
inhibition [28]: Active
SMILES: N=C(N)NCCNc1c2c(c(NCCNC(=N)N)c3occc13)C(=O)c1ccccc1C2=O
IC50 [3]: 1.02 µM
IC50 [5]: 6.53 µM
Activity [8]: inactive
Activity [9]: 1%
Activity [10]: 1.5%
Activity [11]: 4.2%
Activity [12]: 3%
Activity [13]: 8.6%
Activity [14]: 10.5%
viability at 5 µM [15]: 86.3%
viability at 10 µM [16]: 84.9%
Activity [17]: inactive
Activity [19]: inactive
Activity [20]: inactive
Activity [21]: Active
Ratio IC50 [22]: 3.98
Activity [24]: inactive
Activity [25]: inactive
Activity [26]: inactive
